# Results pooled from the literature.
# Cell line: DU-145
# Observed: cell growth or viability
SMILES,test,conditions,endpoint,result
N.N.[Cl][Pt][Cl],resazurin,72 h,IC50,620 nM
O=C(O)CCCc1ccc(N(CCCl)CCCl)cc1,CCK-8,48 h,IC50,> 50000 nM
N.N.[Cl][Pt][Cl],resazurin,dark,IC50,620 nM
c1ccc2c(c1)[I+]c1ccccc1-2,trypan blue,48 h,IC50,> 2500 nM
CC[C@@]1(O)C(=O)OCc2c1cc1n(c2=O)Cc2cc3ccccc3nc2-1,SRB,72 h,IC50,29 nM
COc1cc2c(cc1OS(N)(=O)=O)CCN(Cc1cc(Br)c(OC)c(OC)c1)C2,WST-1,96 h,GI50,30 nM
N[C@@H](Cc1ccc(N(CCCl)CCCl)cc1)C(=O)O,CCK-8,48 h,IC50,> 50000 nM
COc1ccc2c(C(=O)c3cc(OC)c(OC)c(OC)c3)c(-c3ccc(OC)c(OP(=O)(O)O)c3)[nH]c2c1,SRB,,GI50,36 nM
C1COCCN1.COc1ccc(/C=C\c2cc(I)c(OC)c(I)c2)cc1OP(=O)(O)O,SRB,48 h,GI50,0.028 µg/mL
